# Measurements taken from publication PMC7847313 (Journal of natural products, 2018).
# pIC50: −log10 of the molar value. Where two headings read alike, the source gives them in different places. *1 amine or outer side, *2 acyl side, *3 side chain or, on linkers, in order; H or OH if unused. Where a SMILES comes first, the peptide text is derived from it. Bridges are numbered along the chain shown (N, C = ends). [ ]: non-standard residue; d: D form. The star is where a group is joined. Ahp(3S,6R)alloIle = CC[C@@H](C)[C@@H](C(=O)[*:2])N1C(=O)[C@@H](N[*:1])CC[C@H]1O; Propanoyl(2R-OMe,3-OSO3H) = CO[C@H](COS(=O)(=O)O)C(=O)*; NMeTyr(3-Br,OMe) = CN[C@@H](Cc1ccc(OC)c(Br)c1)C(=O)O; Cit = NC(=O)NCCC[C@H](N)C(=O)O; Butyryl = CCCC(=O)*
# Legend:
# [1] = target: T1, chymotrypsin (Bos taurus, UniProt P00766); experiment: Chymotrypsin assay; assay type: biochemical
# Outline: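 Enzyme (4 units/mL, in cold 1 mM HCl) and BTEE (1.18 mM) in 80 mM Tris-HCl, pH 7.8, made fresh. BTEE, buffer, CaCl2 and test compound (MeOH dilution series; MeOH blank) were equilibrated at 25 °C, then enzyme added last. A256 followed continuously: 3 min uninhibited, 30 s intervals with inhibitor. Activity in BTEE units/mL; IC50 by nonlinear regression.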
# [2] = cited from earlier work
# [3] = system: Vibrio cholerae secreted serine protease activity; conditions: as low as in cultures of T2S mutants, averaged; cited from earlier work
# [4] = system: NCI-H460 lung cancer cells; conditions: cited from earlier work
# [5] = system: neuro-2a neuroblastoma cells; conditions: read-out: IC50 neuro-2a neuroblastoma cells; cited from earlier work
# [6] = target: T1, chymotrypsin; conditions: cited from earlier work
structure (smiles),measurement,setting,value
"CC[C@@H](C)[C@H]1C(=O)N(C)[C@@H](Cc2ccc(OC)c(Br)c2)C(=O)N[C@@H]([C@@H](C)CC)C(=O)O[C@H](C)[C@H](NC(=O)[C@H](NC(=O)[C@@H](COS(=O)(=O)O)OC)C(C)C)C(=O)N[C@@H](CCCNC(=N)N)C(=O)N[C@H]2CC[C@@H](O)N1C2=O [Jizanpeptin E (5), Jizanpeptin E]",pIC50,[1],< 5.00
C/C=C1/NC(=O)C(NC(=O)C(NC(=O)C(CO)OC)C(C)C)C(C)OC(=O)C(C(C)C)NC(=O)C(Cc2ccccc2)N(C)C(=O)C(Cc2ccccc2)N2C(=O)C(CCC2O)NC1=O (stereo not drawn) [dolastatin 13],cytotoxicity,[2]; terminal Gac,nanomolar cytotoxicity
CC(=O)N[C@@H](CC(C)C)C(=O)N[C@@H](CC(C)C)C(=O)N[C@H](C=O)CCCNC(=N)N [leupeptin],"reduction in fluorescence, positive control",[3],93%
"CCCC(=O)N[C@H](CCC(N)=O)C(=O)N[C@@H]1C(=O)N[C@@H](CCCNC(N)=O)C(=O)N[C@H]2CC[C@@H](O)N(C2=O)[C@@H]([C@H](C)CC)C(=O)N(C)[C@@H](Cc2ccc(OC)c(Br)c2)C(=O)N[C@@H](C(C)C)C(=O)O[C@@H]1C [symplocamide A] (Butyryl-[dQ]T[Cit][Ahp(3S,6R)alloIle][NMeTyr(3-Br,OMe)]V; ester 2-C)",cytotoxicity to NCI-H460 lung cancer cells,[4],remarkably cytotoxic
same,pIC50,[4]; read-out: IC50 NCI-H460 lung cancer cells,7.40
same,pIC50,[5],7.54
same,selectivity chymotrypsin over trypsin,[6],greater selectivity for chymotrypsin over trypsin
"CC[C@@H](C)[C@H]1C(=O)N(C)[C@@H](Cc2ccc(OC)c(Br)c2)C(=O)N[C@@H]([C@@H](C)CC)C(=O)O[C@H](C)[C@H](NC(=O)[C@H](NC(=O)[C@H](O)COS(=O)(=O)O)C(C)C)C(=O)N[C@@H](CCCCN)C(=O)N[C@H]2CC[C@@H](O)N1C2=O [Jizanpeptin A (1), Jizanpeptin A]",pIC50,[1],< 5.00
C/C=C1\NC(=O)[C@@H](NC(=O)[C@H](CCc2ccc(O)cc2)NC(=O)[C@H](C)NC(=O)[C@H](O)COS(=O)(=O)O)[C@@H](C)OC(=O)[C@H](C(C)C)NC(=O)[C@H](Cc2ccc(O)cc2)N(C)C(=O)[C@H](Cc2ccccc2)N2C(=O)[C@H](CC[C@H]2O)NC1=O [lyngbyastatin 4],cytotoxicity,[2]; terminal Gac-sulfate,no cytotoxicity
"CC[C@@H](C)[C@H]1C(=O)N(C)[C@@H](Cc2ccc(OC)c(Br)c2)C(=O)N[C@@H]([C@@H](C)CC)C(=O)O[C@H](C)[C@H](NC(=O)[C@@H](NC(=O)[C@@H](COS(=O)(=O)O)OC)C(C)C)C(=O)N[C@@H](CCCCN)C(=O)N[C@H]2CC[C@@H](O)N1C2=O [Jizanpeptin C (3), Jizanpeptin C]",efficacy as a chymotrypsin inhibitor,"[1]; standardized assay conditions, up to 10 μM",full efficacy
"CC[C@@H](C)[C@H]1C(=O)N(C)[C@@H](Cc2ccc(OC)c(Br)c2)C(=O)N[C@@H]([C@@H](C)CC)C(=O)O[C@H](C)[C@H](NC(=O)[C@@H](NC(=O)[C@@H](COS(=O)(=O)O)OC)[C@@H](C)CC)C(=O)N[C@@H](CCCCN)C(=O)N[C@H]2CC[C@@H](O)N1C2=O [Jizanpeptin D (4), Jizanpeptin D] ({Propanoyl(2R-OMe,3-OSO3H)}-ITK[Ahp(3S,6R)alloIle][NMeTyr(3-Br,OMe)]I; ester 2-C)",pIC50,[1],< 5.00
"CC[C@@H](C)[C@H]1C(=O)N(C)[C@@H](Cc2ccc(OC)c(Br)c2)C(=O)N[C@@H]([C@@H](C)CC)C(=O)O[C@H](C)[C@H](NC(=O)[C@H](NC(=O)[C@@H](COS(=O)(=O)O)OC)C(C)C)C(=O)N[C@@H](CCCCN)C(=O)N[C@H]2CC[C@@H](O)N1C2=O [Jizanpeptin B (2), Jizanpeptin B]",pIC50,[1],< 5.00
